Converted amounts (≈) assume the structure as drawn. Non-standard residues stand in square brackets, D forms with d. Residues, ends and D or L forms follow the SMILES beside them. ξ: configuration not given here. *: point of attachment. X1 = COC(=O)/C=C/[C@H](CCC(N)=O)N*; ξE = NC(CCC(=O)O)C(=O)O; Boc = CC(C)(C)OC(=O)*; OtBu = CC(C)(C)O*
Key:
[1] = target: T1, Human rhinovirus A protease (Human rhinovirus sp.) (UniProt Q4U254); experiment: Percent inhibition of HRV-14 3C protease was measured at a concentration of 1 ug/mL
T1 sequence (whole entry): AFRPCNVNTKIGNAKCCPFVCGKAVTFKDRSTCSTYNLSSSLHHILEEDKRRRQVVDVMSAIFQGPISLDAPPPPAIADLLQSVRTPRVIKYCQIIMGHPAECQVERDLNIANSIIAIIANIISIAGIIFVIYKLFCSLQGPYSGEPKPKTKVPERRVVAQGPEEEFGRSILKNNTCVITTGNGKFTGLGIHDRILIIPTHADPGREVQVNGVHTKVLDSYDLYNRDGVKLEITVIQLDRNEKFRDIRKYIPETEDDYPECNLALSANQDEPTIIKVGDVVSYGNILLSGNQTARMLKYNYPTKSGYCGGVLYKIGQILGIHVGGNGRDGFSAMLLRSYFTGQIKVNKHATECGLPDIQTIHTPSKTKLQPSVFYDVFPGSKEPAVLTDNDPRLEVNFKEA

[2] = test system: HeLa; experiment: Antiviral activity measured in cell culture assay, inhibiting plaque formation by 50% at subumolar concentrations.; assay type: functional, cell-based; settings: Homo sapiens
In short: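 HeLa monolayers (confluent) were infected with HRV-14 at 100 PFU/plate. After 30 min adsorption they were overlaid with maintenance medium containing 0.5% agarose plus compound at various concentrations, then held 48 h at 35 °C. Cells were formalin-fixed and crystal violet-stained. Duplicate plaque counts were converted to percent of control and the IC50 interpolated. Runs were repeated 2–3 times, the highest interpolated IC50 reported, and enviroxime was included as control.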

[3] = target: T1, Human rhinovirus A protease (Human rhinovirus sp.); experiment: Percent inhibition of HRV-14 3C protease was measured at a concentration of 100 ug/mL(average of duplicates which agreed within +/- 10%)
[4] = target: T1, Human rhinovirus A protease (Human rhinovirus sp.); experiment: Percent inhibition of HRV-14 3C protease was measured at a concentration of 5 ug/mL (average of duplicates which agreed within +/- 10%)

Row | Structure (SMILES) | inhibition [1] | IC50 [2] | inhibition [3] | inhibition [4]
1 | CC(C)C[C@H](NC(=O)[C@@H](NC(=O)OC(C)(C)C)C(C)C)C(=O)N[C@@H](Cc1ccccc1)C(=O)N[C@H](/C=C/C(=O)O)CCC(N)=O | 43% | > 10 mg/L |  | 
2 | CCOC(=O)/C=C/[C@H](CCC(N)=O)NC(=O)[C@H](Cc1ccccc1)NC(=O)[C@H](CC(C)C)NC(=O)[C@@H](NC(=O)OC(C)(C)C)C(C)C | 100% | 0.41 mg/L (≈ 0.621 µM) |  | 
3 | CCOC(=O)/C=C/C(CCC(N)=O)NC(=O)OCc1ccccc1 (stereo not given) |  | > 10 mg/L | 18% | 
4 | COC(=O)/C=C/C(CCC(N)=O)NC(=O)C(Cc1ccccc1)NC(=O)OCc1ccccc1 (stereo not given) |  | 3.2 mg/L (≈ 6.84 µM) |  | 51%
5 | NC(=O)CCC(/C=C/S(=O)(=O)c1ccccc1)NC(=O)C(Cc1ccccc1)NC(=O)OCc1ccccc1 (stereo not given) |  | > 10 mg/L | 42% | 
6 | COC(=O)/C=C/C(CCC(N)=O)NC(=O)OC(C)(C)C (stereo not given) |  |  | 18% | 
7 | CCOC(=O)/C=C/C(CCC(N)=O)NC(=O)OC(C)(C)C (stereo not given) |  | > 10 mg/L | 27% | 
8 | CCOC(=O)/C=C/C(CCC(N)=O)NC(=O)C(Cc1ccccc1)NC(=O)OC(C)(C)C (stereo not given) |  | > 10 mg/L | 39% | 
9 | COC(=O)/C=C/[C@H](CCC(N)=O)NC(=O)[C@H](Cc1ccccc1)NC(=O)[C@H](CC(C)C)NC(=O)[C@@H](NC(=O)C(CCC(=O)OC(C)(C)C)NC(=O)OC(C)(C)C)C(C)C (stereo not given in full) (Boc-[ξE](OtBu)VLF-X1) | 100% | 4.5 mg/L (≈ 5.42 µM) |  | 
10 | COC(=O)/C=C/[C@H](CCC(N)=O)NC(=O)[C@H](Cc1ccccc1)NC(=O)[C@H](CC(C)C)NC(=O)[C@H](NC(=O)[C@@H](N)CCC(=O)O)C(C)C | 100% |  |  | 
11 | COC(=O)/C=C/[C@H](CCC(N)=O)NC(=O)[C@H](Cc1ccccc1)NC(=O)[C@H](CC(C)C)NC(=O)[C@@H](NC(=O)OC(C)(C)C)C(C)C | 100% | 0.74 mg/L (≈ 1.15 µM) |  | 
12 | COC(=O)/C=C/C(CCC(N)=O)NC(=O)C(Cc1ccccc1)NC(=O)OC(C)(C)C (stereo not given) |  | > 10 mg/L | 42% | 
13 | COC(=O)/C=C/[C@H](CCC(N)=O)NC(=O)[C@H](Cc1ccccc1)NC(=O)[C@H](CC(C)C)NC(=O)[C@@H](NC(=O)OCc1ccccc1)C(C)C | 100% | 0.93 mg/L (≈ 1.37 µM) |  | 
14 | COC(=O)/C=C/[C@H](CCC(N)=O)NC(=O)[C@H](Cc1ccccc1)NC(=O)[C@H](CC(C)C)NC(=O)[C@@H](NC(=O)[C@@H](N)CCC(=O)O)C(C)C |  | > 10 mg/L |  | 

Reference: ChEMBL document CHEMBL1131017, “Synthesis and evaluation of peptidyl Michael acceptors that inactivate human rhinovirus 3C protease and inhibit virus replication” (J Med Chem, 1998)
